Data on eight molecules can be found in ChEMBL document CHEMBL1152330, “Cytotoxic triterpenoid alkaloids from Buxus microphylla” (J Nat Prod, 2009).

Structures are written as SMILES. pIC50: −log10 of the molar value. Where only a bound is given, the exact number is not on record here.

The subject of one assay is HepG2. As to the kind of experiment: Cytotoxicity against human HepG2 cells after 72 hrs by MTT assay. It is filed as functional, cell-based. To be noted: HepG2, 72 h. Put shortly:
(§1)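 Cells grown in RPMI-1640 with 10% heat-inactivated bovine serum, L-glutamine, penicillin/streptomycin and 10 mM HEPES pH 7.4, at 37 °C, 5% CO2. Seeded, allowed to adhere 24 h, then exposed at 0.01–100 µg/mL (tenfold steps) for 72 h, triplicate wells. MTT 4 h, SDS–isobutanol–HCl solubilization 12–20 h. OD 570 nm versus DMSO controls. IC50 by LOGIT.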
(Tetrazolium assays rely on reduction of a dye to a coloured formazan, in cell work by metabolically active cells.)

The test system of a further assay is K562. Kind of assay: Cytotoxicity against human K562 cells after 72 hrs by MTT assay. The assay is classed as functional, cell-based. The settings on record: K562, 72 h. Put shortly:
as §1

A word on the pIC50: it is the negative decadic logarithm of the IC50, by convention in mol/L. Read a high pIC50 as a small IC50. Turning to `C/C=C1/C(=O)C[C@@]2(C)[C@@H]3CCC4C(C)(C)[C@@H](NC)CC[C@@]45C[C@@]35CC[C@]12C` (stereo partly specified), the results for the pIC50 in the assay on HepG2 and in the assay with K562 were less than 4.00 and 5.77, respectively.

Turning to `C=C1C2CC[C@@H]3[C@]4(CC[C@]5(C)/C(=C\C)C(=O)C[C@@]35C)C[C@]24CC[C@@H]1NC` (stereo partly specified) [BIXMICROPHYLLINE B], the figures for the pIC50 in the assay on HepG2 and with K562 were 6.11 and 6.43, respectively.

Take `C=C1C2CC[C@@H]3[C@]4(CC[C@]5(C)[C@@H](C(C)=O)[C@H](O)C[C@@]35C)C[C@]24CC[C@@H]1N(C)C` (stereo partly specified) [BUXIPPINE K]: the pIC50 was 4.24 with HepG2 and 4.45 in the assay with K562.

For the molecule `C[C@@H]([C@H]1[C@H](OC(=O)c2ccccc2)C[C@@]2(C)[C@@H]3CCC4[C@@]5(CC[C@H](NC(=O)c6ccccc6)[C@@]4(C)CO)C[C@@]35CC[C@]12C)N(C)C` (stereo partly specified) [BUXMICROPHYLLINE E], the negative-log IC50 (pIC50) in the assay with HepG2 is 4.40; with K562 it was less than 4.00.

`CC(C)C(=O)N[C@H]1CC[C@]23C[C@]24CC[C@]2(C)[C@@H]([C@H](C)N(C)C)[C@H](OC(=O)c5ccccc5)C[C@@]2(C)[C@@H]4C=CC3[C@]1(C)CO` (stereo partly specified) [BUXMICROPHYLLINE F]: the negative-log IC50 (pIC50) with HepG2 is 4.70; in the assay on K562 it was 5.53.

Regarding `COc1ccc(/C=C/C(=O)N[C@H]2CC[C@]34C[C@]35CC[C@]3(C)[C@@H]([C@H](C)N(C)C)[C@H](O)C[C@@]3(C)[C@@H]5CCC4[C@]2(C)CO)cc1O` (stereo partly specified) [BUXMICROPHYLLINE G], the pIC50 in the assay on HepG2 is 6.05; in the assay on K562, 5.35.

`C=C1C2CC[C@@H]3[C@]4(CC[C@]5(C)[C@@H](C(C)=O)[C@H](O)C[C@@]35C)C[C@]24CC[C@@H]1NC` (stereo partly specified) [CYCLOMICROBUXININE]: the pIC50 in the assay with HepG2 and with K562 was less than 4.00 each time.

`C/C=C1\C(=O)C[C@@]2(C)[C@@H]3CCC4C(C)(C)[C@@H](NC)CC[C@@]45C[C@@]35CC[C@]12C` (stereo partly specified) [Z-buxenone]: the values for the negative logarithm of the IC50 (pIC50) with HepG2 and in the assay with K562 were 4.83 and 5.25, respectively.
